# Results gathered from unrelated publications.
# Protocols differ between the studies behind these lines.
# P2RY14: P2Y purinoceptor 14 (P2RY14, Homo sapiens, UniProt Q15391)
# Nuclear receptor subfamily 4 group A member 2: Nuclear receptor subfamily 4 group A member 2 (Homo sapiens, UniProt P43354)
Compound,target,test,system,conditions,endpoint,result
COc1ccc2oc(-c3ccc4nc(N)oc4c3)c/c(=N\c3ccccc3NC(=O)CCN)c2c1,"Tyrosine-protein kinase JAK3 (JAK3, Homo sapiens, UniProt P52333)",binding,,1 µM,remaining binding,93%
Cc1cc(O)c(-c2ccc([C@@H](C)CN(C)C)cc2)c2c1[nH]c(=O)c1sccc12,"Eukaryotic elongation factor 2 kinase (EEF2K, Homo sapiens, UniProt O00418)","enzyme activity, inhibitor",,0.1 µM,inhibition,9.25%
NC/C(=C\F)COc1cccc(Cn2c(=S)[nH]c(=O)c3[nH]cnc32)c1,"Eosinophil peroxidase (Homo sapiens, UniProt P11678)","enzyme activity, inhibitor",,15 µM,remaining activity,41.3%
COc1ccc(OCC(=O)N[C@@H](Cc2c[nH]c3ccccc23)C(=O)OC(C)C)cc1,P2RY14,"cAMP, antagonist",HEK293,0.1 µM,inhibition,85.6%
CCCCC(=O)Nc1ccc(-c2ccc3ncn(CCC)c(=O)c3c2)cn1,"Tyrosine-protein kinase JAK3, JH1 (JAK3, Homo sapiens, UniProt P52333)","binding, competition with immobilised ligand",,0.5 µM,remaining binding,100%
CC(C)OC(=O)[C@H](Cc1c[nH]c2ccccc12)NC(=O)c1ccc2c(c1)OCO2,P2RY14,"cAMP, antagonist",HEK293,0.1 µM,inhibition,10.7%
CCN(CC)Cc1cc(Nc2ccnc3cc(Cl)ccc23)ccc1O,Nuclear receptor subfamily 4 group A member 2,"thermal stability, DSF",,100 µM,ΔTm,-0.09 °C
C#Cc1cc(-c2cc(Nc3nc(N[C@@H](C)c4ccc(F)cn4)ncc3Cl)n[nH]2)ccc1C=O,"Ribosomal protein S6 kinase alpha-4 (RPS6KA4, Homo sapiens, UniProt O75676)","enzyme activity, inhibitor",,0.2 µM,inhibition,8.79%
O=C(N[C@@H](Cc1c[nH]c2ccccc12)C(=O)O)C1c2ccccc2Oc2ccccc21,P2RY14,"cAMP, antagonist",HEK293,0.1 µM,inhibition,18.9%
Cc1onc(-c2ccccc2)c1-c1ccc(S(N)(=O)=O)cc1,Nuclear receptor subfamily 4 group A member 2,"thermal stability, DSF",,100 µM,ΔTm,-1 °C
CC(C)OC(=O)[C@H](Cc1c[nH]c2ccccc12)NC(=O)COc1ccccc1,P2RY14,"cAMP, antagonist",HEK293,0.1 µM,inhibition,79.3%
C1=C/COCc2cc(ccc2OCCN2CCCC2)Nc2nccc(n2)-c2cccc(c2)COC/1,"Mitogen-activated protein kinase kinase kinase 1 (MAP3K1, Homo sapiens, UniProt Q13233)",binding,,0.1 µM,remaining binding,100%
